# Scp1 inh – Scp-1 (human) phosphatase inhibition; Q9GZU7; Recombinant Scp1, phosphopeptide, malachite green phosphate absorbance; inhibition, % at 20 µM; actives 0.88% (n = 340,000);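 active = inhibition above about 50% at 20 µM, limit read from the data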;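 note: plate controls were DMSO wells with enzyme for no effect and wells lacking enzyme for full effect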
#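 Test system: SCP-1 phosphatase catalytic domain, residues 76-261 | Compound dosing: One concentration, 20 µM, with 1.0% DMSO | Schedule: 45 min room-temperature reaction, 5 min colour, 30 min stabiliser | Detection: Absorbance at 630 nm | Read-out basis: % inhibition of SCP-1 phosphate liberation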
# NadD inh – inhibitors of Staphylococcus aureus NadD. actives 0.78% (n = 360,000). purified NadD enzyme, colorimetric absorbance read-out. inhibition, % at 20 µM; in the data active = inhibition above about 26%
# SUMO1 PPI mod – alters human SUMO1 binding to SIM partners | P63165 | SUMO1 binding to a labelled peptide, TR-FRET, 1 h | inhibition, % at 20 µM | actives 0.33% (n = 360,000); in the data active = inhibition above about 37%
# STEP block – STEP (human) phosphatase inhibition. P54829. AID 588621. inhibition, % at 20 µM. actives 0.25% (n = 360,000). recombinant STEP, OMFP fluorogenic substrate, fluorescence;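 active = inhibition at 20 µM, scaled per plate between control wells, above about 37%, limit read from the data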;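 note: 0% = DMSO with enzyme and substrate and 100% = substrate only without enzyme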
#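 Also added – OMFP at 25 µM · Test system – STEP tyrosine phosphatase · Technique – FITC-channel fluorescence of OMFP product · Schedule – 20 min at room temperature, dark · Evaluation – control-normalized % inhibition with plate pattern correction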
# LMPTP inh – LMPTP (human) inhibition; P24666; recombinant LMPTP-A, OMFP fluorogenic substrate, fluorescence intensity; inhibition, % at 20 µM; actives 0.22% (n = 360,000); AID 651560;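 active = compounds that cut the enzyme signal by at least half of the control window in the single-dose screen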;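 note: plate controls were DMSO wells with enzyme plus substrate for no effect and substrate without enzyme for full effect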
#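 Assay system: LMPTP-A phosphatase enzyme | Input: 0.625 nM enzyme | Also added: Fluorogenic phosphatase substrate OMFP at 400 µM final | Compound dosing: One test concentration per compound, 20 µM, with 3% DMSO overall | Schedule: 50 min enzyme reaction at room temperature, protected from light | Signal: Fluorescence intensity | Benchmarks: no-enzyme and uninhibited controls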
# DNMT1 block – inhibitors of human DNMT1; actives 0.83% (n = 360,000); P26358; inhibition (reported as % activation of signal), % at 10 µM; AID 588458; DNMT1 molecular beacon, Hinp1I cleavage, fluorescence; in the data active = inhibition above about 50%
# Target sequence (P26358 504-1616 limits assumed): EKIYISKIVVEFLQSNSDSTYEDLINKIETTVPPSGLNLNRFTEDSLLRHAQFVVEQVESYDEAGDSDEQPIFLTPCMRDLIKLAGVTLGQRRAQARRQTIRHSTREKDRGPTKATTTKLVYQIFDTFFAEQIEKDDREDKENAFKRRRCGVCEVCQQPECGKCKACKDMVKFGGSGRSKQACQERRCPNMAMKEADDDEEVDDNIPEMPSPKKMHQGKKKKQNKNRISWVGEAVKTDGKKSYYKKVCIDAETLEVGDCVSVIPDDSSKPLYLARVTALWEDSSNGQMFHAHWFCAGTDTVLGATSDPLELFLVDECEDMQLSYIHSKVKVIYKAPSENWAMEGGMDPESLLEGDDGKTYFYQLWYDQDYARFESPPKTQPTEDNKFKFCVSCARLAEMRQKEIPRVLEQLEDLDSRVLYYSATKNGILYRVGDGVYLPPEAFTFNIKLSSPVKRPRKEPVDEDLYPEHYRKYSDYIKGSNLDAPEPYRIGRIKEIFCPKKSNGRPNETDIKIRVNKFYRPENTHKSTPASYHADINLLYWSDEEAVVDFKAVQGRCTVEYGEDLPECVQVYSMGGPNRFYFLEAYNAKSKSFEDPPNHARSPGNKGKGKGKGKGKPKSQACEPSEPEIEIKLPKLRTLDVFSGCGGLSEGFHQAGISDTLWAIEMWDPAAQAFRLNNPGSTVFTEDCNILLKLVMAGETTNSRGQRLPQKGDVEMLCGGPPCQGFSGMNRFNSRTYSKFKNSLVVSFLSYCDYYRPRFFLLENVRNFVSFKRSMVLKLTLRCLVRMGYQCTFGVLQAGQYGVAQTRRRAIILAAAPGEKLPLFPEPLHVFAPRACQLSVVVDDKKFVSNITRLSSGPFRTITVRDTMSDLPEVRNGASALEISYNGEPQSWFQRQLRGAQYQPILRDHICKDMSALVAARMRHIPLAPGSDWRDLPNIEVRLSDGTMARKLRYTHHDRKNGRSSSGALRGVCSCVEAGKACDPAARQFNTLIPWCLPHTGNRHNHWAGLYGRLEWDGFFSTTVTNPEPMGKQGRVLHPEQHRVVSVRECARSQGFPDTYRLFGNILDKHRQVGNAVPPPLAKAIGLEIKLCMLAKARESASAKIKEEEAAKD
# NadD conf – confirmation of Staphylococcus aureus NadD inhibitors; shares compounds with NadD inh; purified S. aureus NadD, colorimetric enzyme assay; inhibition, % at 20 µM; actives 13% (n = 2,000); AID 624309; in the data active = inhibition mostly above about 42%, no sharp cut-off; inactive = mostly below about 42%
# Numbers without * were called inactive; · = no result shown. Most compounds without a hit are left out; they make up all but 2.4% or so of the library.
SMILES,Scp1 inh,NadD inh,SUMO1 PPI mod,STEP block,LMPTP inh,DNMT1 block,NadD conf
O=[N+]([O-])c1ccc(-c2nn(-c3ccccc3)cc2/C=N/n2c(-c3cccs3)n[nH]c2=S)cc1,-4,43*,5,1,-1,2,3
C[C@@H]1CN([C@H](C)CO)C(=O)CCCn2nncc2CO[C@@H]1CN(C)C(=O)c1ccccc1,·,4,0,0,-1,4,·
CC(C)C[C@H]1CN([C@@H](Cc2ccccc2)CN2CCC[C@H]2CN2C(=O)C(=O)NC[C@@H]2Cc2ccc(O)cc2)C(=O)C(=O)N1CC1CCCCC1,·,31*,5,·,1,·,40
O=C(CNc1cccc2ccccc12)N/N=C/c1ccc(OC(=O)/C=C/c2ccco2)cc1,-4,40*,7,2,2,-23,13
COC(=O)C1CCN(C(=O)CN2C(=O)NC(CC(C)C)C2=O)CC1 (stereo unspecified),0,-4,-2,0,-1,1,·
COc1ccc(C)cc1NS(=O)(=O)c1ccc2c(c1)N(C)CCO2,-5,-6,24,-1,-1,1,·
CCOC(=O)c1ccc(NC(=O)CN2CCN(C(=O)C3CCCO3)CC2)cc1 (stereo unspecified),-9,4,-7,0,0,-1,·
COC(=O)c1ccc2c(=O)[nH]c(COC(=O)c3c(-c4ccccc4)noc3C)nc2c1,-5,0,6,-1,0,1,·
Cc1cccc(N2CC(C(=O)Nc3nnc(SCC(=O)Nc4cc(C)on4)s3)CC2=O)c1 (stereo unspecified),-4,74*,-1,6,-2,24,0
COc1ccccc1C(=O)NC(=O)CSc1nnc2ccccn12,-5,0,-4,0,0,1,·
Cc1cc(C(=O)Nn2c(-c3ccc(Br)cc3)nc3ccccc3c2=O)ccc1[N+](=O)[O-],-11,0,-7,0,2,-4,·
CN(C)c1ccc(CNC(=O)c2cc(S(=O)(=O)N3CCOCC3)cn2C)cc1,-3,-1,4,6,-1,-2,·
CN1CCN(C(=O)c2ccc3c(c2)N(Cc2ccc(F)cc2)C(=O)c2ccccc2S3=O)CC1 (stereo unspecified),-7,4,4,2,-1,0,·
O=c1cc(O)c2sc(Nc3ccc(Cl)c(F)c3)nc2[nH]1,-6,38*,17,1,7,-21,8
CCOC(=O)c1c(NC(=O)CSc2nc3cc(Cl)ccc3c(=O)n2Cc2ccco2)sc(C(=O)N(C)C)c1C,-5,39*,1,4,6,-1,8
CC(C)(C)c1ccc(C(=O)NNc2cc(N3CCCCC3)nc(N3CCCCC3)n2)cc1,19,15,3,2,2,-6,·
Cc1cccc(NC(=S)NC(=O)/C=C/c2ccco2)c1,-9,3,6,4,3,2,·
CCN(CC)CCNC(=O)C1c2cc(OC)c(OC)cc2C(=O)N(C)C1c1cccs1 (stereo unspecified),-2,-6,-3,0,0,-7,·
O=C(/C=C/c1ccco1)Oc1cc(Br)cc(/C=N/NC(=O)c2ccccc2O)c1,-4,38*,6,0,1,26,36
O=S1(=O)CCN2N=C(C3CC3)SC2=N1,2,0,-4,1,0,0,·
CCOC(=O)N1CCC(N(CCN(C)C)C(=S)Nc2cccc(C)c2)CC1,-3,-1,-1,-4,-9,-7,·
Cc1cc(C(=O)Nc2cccc(C(=O)O)c2)c(C)o1,6,2,0,-1,-1,6,·
CC(=O)c1ccc(NS(=O)(=O)c2cccc(C(=O)Nc3ccccc3C(=O)O)c2)cc1,-6,-9,15,-1,0,1,·
COC(=O)/C(=C(O)\C=C\c1ccccc1[N+](=O)[O-])c1nc2ccccc2[nH]1,19,2,8,0,3,-10,·
COc1ccc(C(=O)NC(=S)Nc2nc(-c3ccc(OC)c(Br)c3)cs2)cc1Br,-11,33*,2,-2,0,-5,0
SMILES,Scp1 inh,NadD inh,SUMO1 PPI mod,STEP block,LMPTP inh,DNMT1 block,NadD conf
CC(C)C[C@@H](CN1CCC[C@H]1CN1C(=O)C(=O)NC[C@@H]1Cc1ccc(O)cc1)N1C[C@H](Cc2ccc(O)cc2)N(CC2CCCCCC2)C(=O)C1=O,·,29,13,·,1,·,·
C=C(C)C1CC=C(C)/C(=N\NC(=O)CNc2cccc3ccccc23)C1 (stereo unspecified),-1,37*,2,-4,1,-34,1
Nc1nc2n(n1)C(=O)CC(c1ccccc1)N2 (stereo unspecified),-6,-1,-1,-1,0,12,·
O=C(C[C@H]1C[C@H](C(=O)N2CCCCC2)[C@@]2(CCc3ccccc3)c3[nH]c4ccc(Cl)cc4c3CCN2C1=O)NCCCn1ccnc1,1,31*,-13,2,-3,-12,1
O=c1[nH]cnc2c1sc1nc(-c3ccccc3)c3c(c12)CCCC3,-8,0,10,2,-1,5,·
CCc1ccc(O)c(N=Cc2ccccc2O)c1,-6,3,1,-2,-1,-3,·
Cc1ccc(Nc2nc(Nc3ccc(C)cc3)nc(SC3=NCCS3)n2)cc1,12,30*,4,0,3,12,51*
O=C(NC(c1ccccc1)c1ccccc1)c1cccc(S(=O)(=O)NCc2ccccc2)c1,1,0,-2,1,3,-3,·
COc1cc(/C=C(\C#N)c2nc3ccccc3o2)ccc1O,3,0,-88,0,9,7,·
O=C(O)/C=C/C(=O)Nc1ccc(OC(F)F)cc1,-8,-5,3,-2,-1,1,·
CCc1ccc2[nH]c(=O)c(CN(CCN(C)C)C(=S)NCc3ccco3)cc2c1,-5,37*,0,2,3,-11,-34
N#CC1=C2SCN(Cc3ccccc3)CN2C(=O)CC1c1ccc2c(c1)OCO2 (stereo unspecified),-7,13,9,3,11,-10,·
Nc1cc2nc[nH]c2cc1N,3,39*,34,19,16,-23,37
O=C(N/N=C/c1c(Nc2cccc(C(F)(F)F)c2)nc2ccccn2c1=O)c1ccccc1[N+](=O)[O-],-5,32*,-7,-3,-2,4,5
Cc1nn(CC(=O)N2CCc3ccccc3C2)c(C)c1Cl,0,2,0,0,-1,-6,·
CCc1nc2ccccc2c(C(=O)Nc2ccc(C)cc2)c1C,-1,-4,1,2,-1,3,·
Cc1sc2nc(CN3CCCC3)nc(N3CCN(S(=O)(=O)c4cccc(F)c4)CC3)c2c1C,-3,30*,-14,3,12,14,-11
O=[N+]([O-])c1ccc(N=Nc2ccc(O)cc2O)cc1,-4,-4,-17,-2,-1,3,·
